Compound activity (PubChem BioAssay)
Cneo AK release = Cryptococcus neoformans cell lysis inducers, primary screen, AK release luminescence, single concentration | C. neoformans lysis, adenylate kinase release luminescence, 4 h; normalised: neutral wells 0, clomiphene wells 100 | lysis activity, % at 15 µM | 360,000 tested, 0.2% active | AID 651654, 2012;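 active = mean lysis activity across replicates of at least 80%, whatever share of replicates individually reach that level; inactive = mean lysis activity below 80%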
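Assay system: C. neoformans cells. Amount: yeast cell density of 5 × 10^6 cells/mL. Technique: AK luminescence. Buffer or medium: YPD. Times: static 4 h at 37 °C with compound, 1 h detection. Dosing: single-point compound dose. Read-out: lysis from increased AK signal.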
MITF TRPM1 HTS = activators of MITF-driven TRPM1 promoter reporter, primary screen, cell-based, SK-MEL-5, luciferase, single point; AID 588334, 2011; 300,000 tested, 0.75% active; activation, % at 12.5 µM; SK-MEL-5 TRPM1-promoter luciferase, 24 h; % of positive control, neutral wells = 0;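 active = mean activation of at least 80% with every replicate also reaching 80%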;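 note: 0% = neutral control wells and 100% = parthenolide positive control wells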
ERAP1 HTS inh = human ERAP1 aminopeptidase inhibitors, primary screen, biochemical, single point, plate reader; Endoplasmic reticulum aminopeptidase 1 (Homo sapiens), Q9NZ08; recombinant ERAP1, Leu-AMC fluorescence, 60 min; inhibition, % at 10.7 µM; 340,000 tested, 0.15% active;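 active = mean replicate inhibition of at least 30%, or all replicates individually reaching that 30% level; inactive = mean below 30% and not every replicate reaching it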;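 note: 0% = neutral control wells and 100% = L-leucinethiol positive control wells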
Target sequence (Q9NZ08 whole entry, looked up): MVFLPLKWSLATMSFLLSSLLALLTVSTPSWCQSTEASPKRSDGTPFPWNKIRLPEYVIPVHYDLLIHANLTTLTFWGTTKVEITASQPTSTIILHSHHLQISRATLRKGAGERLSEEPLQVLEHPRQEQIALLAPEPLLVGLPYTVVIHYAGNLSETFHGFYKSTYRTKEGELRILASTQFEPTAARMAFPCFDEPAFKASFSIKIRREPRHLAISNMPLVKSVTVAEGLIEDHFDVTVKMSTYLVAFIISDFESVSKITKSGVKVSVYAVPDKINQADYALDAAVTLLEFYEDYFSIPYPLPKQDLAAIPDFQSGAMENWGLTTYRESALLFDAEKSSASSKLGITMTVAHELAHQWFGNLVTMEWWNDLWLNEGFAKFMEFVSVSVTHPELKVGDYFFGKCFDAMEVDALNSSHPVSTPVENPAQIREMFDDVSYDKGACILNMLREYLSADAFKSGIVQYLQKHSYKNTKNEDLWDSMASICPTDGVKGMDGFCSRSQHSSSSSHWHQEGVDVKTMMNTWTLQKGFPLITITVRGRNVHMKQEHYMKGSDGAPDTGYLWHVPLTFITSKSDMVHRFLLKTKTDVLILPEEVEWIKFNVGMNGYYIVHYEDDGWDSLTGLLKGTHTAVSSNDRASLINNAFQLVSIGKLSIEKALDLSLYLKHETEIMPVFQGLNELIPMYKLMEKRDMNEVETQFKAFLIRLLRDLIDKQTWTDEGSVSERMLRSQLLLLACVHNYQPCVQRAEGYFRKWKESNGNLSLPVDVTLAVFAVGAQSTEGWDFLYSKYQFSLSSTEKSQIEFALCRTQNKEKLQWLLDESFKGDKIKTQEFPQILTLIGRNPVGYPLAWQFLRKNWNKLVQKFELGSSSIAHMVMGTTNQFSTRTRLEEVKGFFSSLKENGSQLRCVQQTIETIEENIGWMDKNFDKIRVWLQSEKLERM
Wnt act = Wnt/beta-catenin pathway activators, primary screen, cell-based, plate reader, single point | Wnt/beta-catenin reporter cell assay, activator | activation, % at 9.35 µM | 300,000 tested, 1.2% active | AID 743398, 2014; in the data active = activation above about 30%, passing the limit was not always enough;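 note: 0% = neutral control wells and 100% = positive control wells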
HIV Env fusion = inhibitors of HIV-1 Env-driven cell-cell fusion, primary screen, HeLa-JRFL effector, CEM21 target cells, luciferase | inhibition, % at 12.3 µM | 360,000 tested, 1.1% active | AID 651610, 2012;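 active = mean replicate inhibition score of at least 50 and every replicate individually at or above 50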;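 note: 0% = plate neutral controls and 100% = maraviroc near 300 nM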
esBAF inh = Bmi1 luciferase reporter increase in mESCs, primary screen, esBAF inhibitor project, mouse ES cells, Bmi1 luciferase knock-in, single point. 24 h; 100% = twice the neutral-well signal. reporter increase, % at 12.5 µM. 350,000 tested, 2% active; in the data active = activation above about 40%;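 note: 0% = median of the plate's neutral control wells and 100% = double that signal; a rise in the Bmi1 reporter signal indicates esBAF inhibition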
An asterisk follows results filed as active; i = inactive; . = no result given; [ ] = dose if it differs, or a comment. Hits are enriched below; roughly 3.5% of the tested compounds scored in any of these assays.

SMILES	Cneo AK release	MITF TRPM1 HTS	ERAP1 HTS inh	Wnt act	HIV Env fusion	esBAF inh
Brc1ccc(OCCOCCOc2cccc3cccnc23)cc1	-10	3	.	.	.	7
Oc1ccc(Br)cc1/C=N/N1CCN(Cc2ccccc2)CC1	-6	27	.	.	.	20
C[C@H]1CN([C@@H](C)CO)C(=O)Cc2cc(NS(C)(=O)=O)ccc2O[C@@H]1CN(C)S(=O)(=O)c1cn(C)cn1	51	.	.	.	-7[16.7 µM]	0
C[C@H]1CN([C@@H](C)CO)S(=O)(=O)c2ccc(C#CC3CC3)cc2O[C@H]1CN(C)C	3	.	-4	.	-15[16.7 µM]	-5
Cc1ccc(C(=O)NN2C(=O)C3C4c5ccccc5C(c5ccccc54)[C@@H]3C2=O)cc1 (stereo partly specified)	10	16	.	.	-38	.
CCOC(=O)c1sc(NC(=O)c2ccc(S(=O)(=O)N(C)C)cc2)cc1C	0	.	.	-14	-6	-6
CCCOc1ccc2ccccc2c1/C=C1\SC(=O)NC1=O	-6	.	-2	1	14	2
C[C@@H]1CN([C@@H](C)CO)C(=O)c2cc(NS(=O)(=O)c3ccc(F)cc3)ccc2O[C@@H]1CN(C)C(=O)Nc1ccc(F)cc1	-1	.	1	.	-14[16.7 µM]	0
O=C(Nc1ccccc1)N1CCC(O)(c2cccc(C(F)(F)F)c2)CC1	2	-6	1	-1	15	0
CCOC(=O)c1c(C)oc2c1c1c(c3ccccc32)OCN(CCCC(=O)O)C1	0	66	3	48*	i	51*
Cc1ncsc1C(=O)Nc1nc2c(s1)CCCC2	1	7	8	24	.	.
COc1ccc(/C=C2\CCc3ccccc3C2=O)cc1OC	-13	29	.	.	39	40
COc1ccccc1OCc1csc(NC(=O)c2ccco2)n1	1	67	.	.	.	77*
CO[C@@H]1CC[C@H]2CCN(C)C(=O)C[C@@H](c3ccccc3)CN(C)C(=O)c3cccc(C#N)c3OC[C@@H]1O2	4	.	-1	.	-4[16.7 µM]	0
O=C(O)CSc1nnc2c(n1)[nH]c1ccccc12	.	1	2	-1	8	.
O=C(Nc1ccccc1)N1CCc2c([nH]c3ccccc23)C1C(F)(F)F (stereo unspecified)	1	.	-3	-1	3	.
C[C@@H]1CN([C@@H](C)CO)C(=O)c2cccc(NS(=O)(=O)c3cccs3)c2O[C@@H]1CN(C)CC1CCCCC1	3	.	1	.	-25[16.7 µM]	-2
Cc1ccccc1C(=O)Nc1cccc(C(=O)N/N=C/c2ccc3c(c2)OCO3)c1	-4	38	2	1	0	43*
COc1cc(/C=C/C(=O)NC(=O)c2ccccc2O)ccc1OC(C)=O	-12	66	.	-2	.	54*
CC(/C=C/c1ccc2c(c1)OCO2)=N\NC(=O)c1cccc([N+](=O)[O-])c1	0	-4	1	0	.	6
Cc1noc(C)c1NC(=O)Nc1ccc2c(c1)C(=O)N(C)[C@@H]1CC[C@H](CC(=O)N[C@H]3CCN(Cc4ccccc4)C3)O[C@@H]1CO2	100*	.	-5	.	9[16.7 µM]	-3
CCCN1C(=O)C(=O)N(CC(=O)c2cc(C)n(C3CC3)c2C)C1=O	1	89*	-3	26	-36	29
Cc1ccc2c(c1)Sc1c(ccc3ccccc13)N2	-2	8	-1	46*	-244	51*
c1cncc(-c2nc(-c3ccc4c(c3)OCO4)cs2)c1	-2	85*	.	32*	.	52*
CCn1cnc2cc(NCc3ccc(Cl)cc3)ccc21	2	61	5	34*	-29	55*
SMILES	Cneo AK release	MITF TRPM1 HTS	ERAP1 HTS inh	Wnt act	HIV Env fusion	esBAF inh
CN(C)NC(=S)Nc1cccc(C(F)(F)F)c1	3	-3	2	0	-5	-9
Cc1cc(C(=O)CN2C(=O)c3cccc(N)c3C2=O)c(C)n1Cc1cccs1	-3	106*	.	20	.	43*
CS(=O)(=O)Nc1ccc2c(c1)[C@H]1C[C@H](CC(=O)N3CCc4ccccc4C3)O[C@H](CO)[C@H]1O2	7	.	-1	.	63*[16.7 µM]	8
Cc1cc(/C=N/n2cnnc2)c(C)n1-c1ccc(OCc2ccc(Cl)cc2Cl)cc1	.	-92	.	.	.	.
COc1ccc(S(=O)(=O)N(C)C[C@@H]2Oc3ccc(NC(=O)Nc4ccc(C(F)(F)F)cc4)cc3CC(=O)N([C@H](C)CO)C[C@@H]2C)cc1	-1	.	0	.	8[16.7 µM]	0
CCOc1cc(/C=N/NC(=O)CCCC(=O)NC2CCCCC2)ccc1O	102*	0	0	-2	6	.
CC(=O)N(C)C[C@H]1Oc2cc(-c3ccc(C)cc3)ccc2S(=O)(=O)N([C@H](C)CO)C[C@H]1C	8	.	4	.	13[16.7 µM]	0
N#Cc1ccc(C(=O)N2CCCCC2c2cc(C(=O)Nc3cccc(C#N)c3)no2)cc1 (stereo unspecified)	-2	.	-4	36*	3	0
Cc1ccc(C(=O)NCCC(=O)N2CCOCC2)cc1	0	45	-4	37*	-4	.
CC(C)C(=O)Nc1nc2cc3c(cc2s1)OCCO3	.	8	-1	-1	-17	-6
O=C(Cc1ccccn1)N[C@@H]1CC[C@@H](CCn2cc(-c3cccnc3)nn2)O[C@H]1CO	0	.	-5	.	12[16.7 µM]	4
CC(=O)Nc1ccccc1C(=O)C(=O)Nc1ccc(F)c(Cl)c1	1	.	-1	2	-5	56*
CCCn1c(=N)n(CC(=O)C(C)(C)C)c2ccccc21	8	.	.	-2	.	-1
Cc1ccc(S(=O)(=O)Nc2ccc3c(c2)C(=O)N([C@H](C)CO)C[C@@H](C)[C@H](CN(C)C(=O)Nc2ccc(F)cc2)OCCCC[C@H](C)O3)cc1	0	.	-3	.	-43[16.7 µM]	-4
O=C(Nc1cccc2cccnc12)c1ccc2c(c1)OCCO2	-3	55	.	4	-152	48*
CO[C@H]1CN(C)C(=O)c2cc(NS(C)(=O)=O)ccc2OC[C@@H](C)N(CC2CC2)C[C@@H]1C	-2	.	-4	.	.	0
CCN1/C(=C/C=C/c2oc3ccc(-c4ccccc4)cc3[n+]2CC)Oc2ccc(-c3ccccc3)cc21	-7	-101	-2	-8	77*	-85
